# Measured values pooled from the literature.
# Compare with care: the assays were run in different laboratories.
# Target: Tyrosine-protein kinase Blk (BLK, Homo sapiens, UniProt P51451)
SMILES,test,setting,remaining binding
Nc1ncc2c(n1)-c1c([nH]c3ccc(C#CC4CC4)cc13)CCCC2,"binding, competition with immobilised ligand",1 µM,100%
O=C(c1ccc(Nc2ncc(Cl)c(-c3cc4ccccc4s3)n2)cc1)N1CCC(N2CCCC2)CC1,"binding, competition with immobilised ligand",1 µM,100%
Nc1cnc(N2CCc3cc(S(=O)(=O)Nc4c(F)cc(Cl)cc4F)cc(N4CCCC4=O)c32)nc1,"cell-free assay, competition with immobilised ligand",1 µM,100%
N[C@H]1CCN(c2nccc(-c3cnn4ncccc34)n2)C1,binding,1 µM,100%
O=C(c1ccc(Nc2nccc(-c3cc4ccccc4s3)n2)cc1)N1CCC(N2CCCC2)CC1,"binding, competition with immobilised ligand",1 µM,100%
C[C@@H](c1ccc(-n2cnc3c(N)ncnc32)cc1)N1CCc2nn(C)c(Cc3ccccc3)c2C1=O,"binding, competition with immobilised ligand",0.1 µM,89%
COc1ccc2c(c1)O[C@H](c1ccc(OC)c(OC)c1)C[C@@H]2NC(=O)C1(c2ccc3c(c2)OC(F)(F)O3)CC1,"cell-free assay, competition with immobilised ligand",1 µM,100%
C=CC(=O)N1CCC(C(=O)NCC(=O)N2CCN(c3nc(-c4cnc(N)nc4C(F)F)nc(N4CCOCC4)n3)CC2)CC1,"binding, competition with immobilised ligand",1 µM,100%
O=C(Nc1c[nH]nc1C(=O)NC1CCNCC1)c1cc(F)cc(F)c1,"binding, competition with immobilised ligand",1 µM,83%
CNC(=O)[C@@H]1CC[C@@H](n2c(-c3ccc4cnccc4c3)nc3ccc(C(=O)NCc4cccc(C(N)=O)c4)cc32)C1,"binding, competition with immobilised ligand",1 µM,91%
C[C@@H]1CCN(c2nccc(-c3cnn4ncccc34)n2)C1,binding,1 µM,100%
Cc1c(C(=O)O)cc(-c2ccc(C3CCNCC3)cc2)c2ccc(-c3ccc(C(F)(F)F)cc3)cc12,"cell-free assay, competition with immobilised ligand",1 µM,100%
CN(C)c1nccc(-c2cnn3ncccc23)n1,binding,1 µM,100%
Cn1nc(C(F)(F)F)cc1-c1cnc(N2CCc3cc(S(=O)(=O)Nc4c(F)cc(Cl)cc4F)cc(N4CCCC4=O)c32)nc1,"cell-free assay, competition with immobilised ligand",1 µM,100%
CC1CCCN1c1nccc(-c2cnn3ncccc23)n1 (stereo not shown),binding,1 µM,100%
O=C(c1ccc(Nc2ncc(Cl)c(-c3ccc(Cl)s3)n2)cc1)N1CCC(N2CCCC2)CC1,"binding, competition with immobilised ligand",1 µM,100%
COc1ccnn2ncc(-c3ccnc(N(C)C)n3)c12,binding,1 µM,100%
CO[C@@H](C)c1c(Nc2ccc([C@H](N(C)C(=O)C3CCS(=O)(=O)CC3)C(F)(F)F)cc2)cnc2cc(Cl)nn12,"cell-free assay, competition with immobilised ligand",1 µM,87%
c1cnn2ncc(-c3ccnc(N4CCC45COC5)n3)c2c1,binding,1 µM,100%
FC(F)(F)Oc1cccc(-c2cnc3ccc(-c4ccncc4)nn23)c1,"cell-free assay, competition with immobilised ligand",5 µM,51%
FC(F)(F)c1ccc2c(c1)nc(-c1cccnc1)n2C1CC1,"cell-free assay, competition with immobilised ligand",1 µM,96%
CN(c1nccc(-c2cnn3ncccc23)n1)C1CC1,binding,1 µM,100%
